experiment: Toxicity liver stage against HepG2, at 10uM; format: cell-based; set-up: test concentration 10 uM, cell line HepG2-A16-CD81EGFP; settings: human, HepG2-A16-CD81EGFP cells; read-out: INHIBITION
Summary of the method: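 Uninfected HepG2-A16-CD81EGFP cells, 3 × 10^3 per well, 1536-well, plated on prespotted compound at 10 μM final, parasite-free screening media added to match infected plates; puromycin 10 μM positive, DMSO 0.5% negative; run in parallel with 48 h PbLuc assay at 37 °C, 5% CO2; viability by CellTiter-Glo luminescence, normalized to controls.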

Structure (SMILES) | cytotoxicity at 10 µM
COc1ccc(CN(C)C(=O)CSc2nnc(N)s2)c(OC)c1OC | 7.59%
N#Cc1cccnc1N1CCN(C(=O)CCC(=O)c2cccs2)CC1 | -8.7%
CN1C(=N)NC(=O)/C1=C\c1ccc(-c2ccc(F)cc2)o1 | 13.5%
CCCC(O)CN1CC(C)(C)CN(C(=O)c2ccccc2)CC1=O (stereo not given) | -0.295%
CNC(=O)CC1c2cccnc2C(=O)N1Cc1ccccc1 (stereo not given) | -2.51%
COc1ccc(CN2CC(O)CN(C(=O)CC(C)C)CC2=O)cc1 (stereo not given) | -0.634%
O=C(Cc1cnc(-c2c(Cl)cccc2Cl)s1)N1CCOCC1 | 3.29%
COCCNC(=O)NC1(c2nc(C)no2)CCCCC1 | 1.56%
Cc1nc(N2CCOCC2)nc(C)c1NC(=O)COc1ccccc1 | 4.17%
COCCN1CCn2c(nc3cc(C(=O)NC(C)C)ccc32)C1 | 2.38%
CC(C)n1c(=O)c2sccc2n(CC(=O)Nc2cccc(Cl)c2)c1=O | 8.93%
COc1ccc(NC(=O)Cn2nc(C)ccc2=O)cc1OC | 1.57%
O=C(CCn1nc(C(F)(F)F)c(Cl)c1C1CC1)NN1CCOCC1 | 7.69%
COC(=O)c1ccc(OC)c(Cn2cc(N)cn2)c1 | -7.8%
Cc1ncc(C(=O)N2CCC(C(=O)NC3CCCC3)C2)c(C)n1 (stereo not given) | 6.3%
CN(C)CCNC(=O)CC1CCN(c2cccnn2)CC1 | 6.04%
Cc1cc(C)n(C2CCN(S(=O)(=O)N3CCC(C)CC3)CC2)n1 | 6.36%
CCCn1nccc1-c1nccnc1CC1CCN(C(C)=O)CC1 | -6.15%
CCC(=O)N1CCC(c2nc(C)ncc2-c2ccncc2)CC1 | 6.04%
c1cc(CCNc2ccc(CC3CCNC3)cn2)ccn1 (stereo not given) | 3.09%
CCCc1cc(C(=O)N[C@@H]2CC[C@@H](N3CCOCC3)[C@@H]2O)no1 | -3.59%
c1cncc(CN2CC(Cc3nccc4cc[nH]c34)C2)c1 | -2.26%
O=C(C1CCOCC1)N1CCOCC(Cc2ncccn2)C1 (stereo not given) | 1.38%

Structure (SMILES) | cytotoxicity at 10 µM
Clc1cccc(Cl)c1CN(CCCN1CCOCC1)Cc1cccnc1 | -0.52%
O=S1(=O)NCC2(CCCN(Cc3ccccn3)C2)Oc2ncccc21 (stereo not given) | 2.22%
Cc1ccc2c(c1)N(C(=O)c1cc[nH]c(=O)c1)CC(C)O2 (stereo not given) | 2.71%
COc1cc(F)ccc1NC(=O)NCCNC(=O)OC(C)(C)C | -3.97%
N#Cc1c(CN2CCCCC2Cn2cncn2)cn2ccccc12 (stereo not given) | 3.06%
CC(C)CC1(C(=O)NCCc2nncn2C2CC2)CCC1 | -1.06%
N#Cc1ccc(CN2CCCCC2Cn2cncn2)cc1 (stereo not given) | -1.05%
NC(=O)C(NC(=O)CSCc1ccc(Cl)s1)c1ccccc1 (stereo not given) | 9.12%
Cc1nn2cccnc2c1C(=O)NCc1ccnc(OCC2CC2)c1 | -41.6%
Cc1cc(Br)ccc1CNC(=O)C1(O)CCSCC1 | 8.88%
CC(C)(C)CC(=O)NCC(=O)NS(=O)(=O)c1cccnc1 | -3.13%
O=C1CC2(CCSC2)C(=O)N1CCCc1ccccc1 (stereo not given) | 6.43%
Cc1csc(CN(CC2CCCO2)C(=O)c2ccc(C)nc2C)n1 (stereo not given) | -1.19%
CC(=O)NCCC(=O)NCc1cc(Br)ccc1OC(F)F | -6.47%
CSCC(=O)NCc1cc(Br)ccc1OC(F)F | -8.22%
N#Cc1ccccc1OCCN1CCCC(c2noc(C3CC3)n2)C1 (stereo not given) | 5.87%
CCN1CCC(NC(=O)CN2CCCC2Cn2cccn2)CC1 (stereo not given) | 1.98%
CN(C)C(=O)Cc1nc(CN2CCCCC2Cn2cncn2)cs1 (stereo not given) | -0.868%
CCCc1nc(C)c(C(=O)NC2CCN(C3CC3)C2)s1 (stereo not given) | -7.82%
CCn1cc(S(=O)(=O)NC(CO)Cc2c[nH]c3ccccc23)cn1 (stereo not given) | 10.8%
CCc1cc(NC(=O)C2CCCN(C(=O)NCC(C)C)C2)[nH]n1 (stereo not given) | -4.56%
COc1cccc(NC(C(N)=O)c2ccc(Br)cc2)c1 (stereo not given) | 11.3%
CS(=O)(=O)c1nccn1Cc1ccc(C(N)=O)cc1 | 6.77%

Structure (SMILES) | cytotoxicity at 10 µM
Cc1nc(CSc2nc(=O)ccn2C(C)C)cs1 | 16.4%
COCCC(=O)Nc1nc2c(OC)cc(F)cc2s1 | -0.327%
c1cc(CN2CCOC3(CCCC3)C2)no1 | -8.29%
CN(Cc1ccc(F)cc1F)CC(C)(CO)CO | -2.52%
CSC1(CNC(=O)N(C)Cc2ccc(Cl)s2)CCOCC1 | 8.08%
CN1N=C(C(=O)N(Cc2ccco2)C2CC2)CCC1=O | -2.62%
CC(C)NC(=O)C1CN(C(=O)c2ccco2)CC12CCOCC2 (stereo not given) | -0.516%
CS(=O)(=O)N1CCC2(CC1)CC(CC(=O)N1CCCC1)c1ccccc12 (stereo not given) | -0.748%
CCn1ccnc1CN(C)c1nc(-c2ccc(Cl)cc2)nc2c1CNC2 | -12.7%
CCC(O)Cn1nc(CCSC)nc1-c1ccc2c(c1)OCCO2 (stereo not given) | -0.268%
Cc1c(CN2CCCC(C(=O)CCc3ccccc3)C2)cc(C#N)n1C (stereo not given) | -5.76%
CC(C)Nc1cc(N2CCC(n3cc(CCO)nn3)CC2)ncn1 | 16.3%
CCc1cnc(N2Cc3cnc(C(C)(C)C)nc3C2)nc1 | 3.51%
c1cc(C2CCN(Cc3ccc4c(c3)OCO4)CC2)ccn1 | -2.98%
CCc1cc(N(C)CCCO)n2nccc2n1 | 1.77%
Cn1ncc2c(N3CCCC(C)(O)C3)nc(C(C)(C)C)nc21 (stereo not given) | -43.6%
COc1ccc(CN2CCCC3(CC2)CNC(=O)O3)cc1OC (stereo not given) | 5.75%
Cc1ccccc1-n1cc(C2=CCN(CCN3CCOCC3)CC2)cn1 | -5.06%
COC(=O)CCC(=O)N(C/C=C/c1ccccc1)CCO | 3.28%
c1cnc2nc(C3CCNCC3)[nH]c2c1 | 9.57%
CC(=O)N1CCC(NC(C)c2cnn(-c3ccc(F)cc3F)c2C)CC1 (stereo not given) | -6.4%
Cc1cccc(CN2CCC(NS(C)(=O)=O)CC2)n1 | 9.87%
NC(=O)CN1CC2(CCC1=O)CCN(Cc1ccccc1F)CC2 | 1.81%

Structure (SMILES) | cytotoxicity at 10 µM
COCc1nnc(C(=O)N(C)Cc2ccc(OC)cc2)o1 | -0.164%
O=S1(=O)COCCN1Cc1ccc(F)c(C(F)(F)F)c1 | 7.52%
CN(Cc1ccon1)CC1CCOc2ccccc2C1 (stereo not given) | -6.95%
Cc1nn(C)c(C)c1CN(CCO)C(=O)C1COc2ccccc2C1 (stereo not given) | -8.07%
CCc1ccc(CN2CCNC(C(=O)N3CCN(C)CC3)C2)o1 (stereo not given) | -0.891%
CCOc1cc(C)nc(N2CCN(C(=O)c3cc(C)on3)CC2)n1 | -1.61%
Cc1ccc(C(=O)NS(=O)(=O)c2c(Cl)cccc2Cl)c(=O)[nH]1 | -0.855%
COc1c(C2CCCN2CC(=O)Nc2cccnc2)c(C)nn1C (stereo not given) | -2.39%
CCc1nnc2n1CCN(Cc1csc(Cc3ccccc3)n1)C2 | -25%
Cc1cc(NC(=O)CN2CCN(c3nccs3)C(C)C2)no1 (stereo not given) | -9.66%
Cc1cc(CN2CCC(N(C)Cc3nnc(C4CC4)n3C)C2)on1 (stereo not given) | -11.6%
Cc1ccccc1C1(C(=O)NCCN(C)C)CCOCC1 | -1.95%
CN(Cc1ccc(O)cc1)C(=O)NC1CCCN(c2ncccn2)C1 (stereo not given) | -9.63%
CNc1nc(CNC(=O)Nc2ccccc2C(F)(F)F)cs1 | -0.896%
Cc1cccc(CN(C(=O)NCc2ccccn2)C2CC2)c1 | -6.73%
COc1c(C2CCCN2C(=O)c2c(C)noc2C)c(C)nn1C (stereo not given) | 0.471%
c1ccc(Cc2nnc(CN3CCOC(Cn4cccn4)C3)o2)cc1 (stereo not given) | -8.48%
COc1cc(Cl)ccc1C(=O)N1CCCC(n2nc(C)nc2C)C1 (stereo not given) | -5.8%
CC(c1c(F)cccc1F)N1CCN(Cc2nccn2C)CC1 (stereo not given) | -13.6%
CCc1nnc2n1CCN(C(=O)c1ccnc(N(C)C)c1)C2 | -21%
Cc1nc(C2CCCN(C(=O)c3c(C)nn4cccnc34)C2)no1 (stereo not given) | -7.62%
Cc1nc(CC(=O)N2CCCC2Cn2cccn2)cs1 (stereo not given) | -11.2%
CCc1nc(C2CCCN2CC(=O)Nc2cc(C)nn2C)no1 (stereo not given) | -7.82%

Structure (SMILES) | cytotoxicity at 10 µM
CNc1snc(C)c1C(=O)N1CCCC(n2nc(C)nc2C)C1 (stereo not given) | -7%
Cc1cnn(CC2CN(c3ncnc4[nH]ccc34)CCO2)c1 (stereo not given) | -1.91%
COc1ccccc1OCCNCCn1cccn1 | -4.53%
Cc1cnn(CC(C)NCc2csc(-c3cccs3)n2)c1 (stereo not given) | -5.8%
Cn1cc(C2CCCN2CCC(=O)N2CCc3sccc3C2)cn1 (stereo not given) | -8.25%
COCCOc1ccccc1C(=O)N1CCCC(c2cc(C)[nH]n2)C1 (stereo not given) | -22.6%
Cc1cnn(C2CCCN(C(=O)c3sccc3C#N)C2)c1 (stereo not given) | 0.736%
Cn1cc(NC(=O)N2CCC(CN3CCCC3)CC2)ccc1=O | -11.5%
c1ncn(CC2CCCCN2Cc2noc(C3CC3)n2)n1 (stereo not given) | -0.935%
O=C(Nc1ccccn1)C1=NN(c2ccccc2)C(=O)CN1 | -1.53%
CCc1c(C(=O)NC2CCS(=O)(=O)C2)cnn1-c1ccc(F)cc1 (stereo not given) | -6.31%
N#Cc1ccc(OCCN2CCc3c(ncn3C3CC3)C2)cc1 | -0.318%
CCc1nc(C2CCCN2C(=O)c2nc(C)n3ccccc23)no1 (stereo not given) | 1.85%
Cc1cc(C(=O)N2CCc3nnc(N(C)C)cc3C2)c(C)n1C1CC1 | 1.56%
Fc1ccc(OCCCN2CCOC(Cn3cncn3)C2)cc1 (stereo not given) | -1.03%
CC(C)C(=O)NCc1cccc(N2CCCCC2=O)c1 | -1.73%
NC(=O)N1CC2(CCNCC2)c2cc(Cl)ccc21 | 1.79%
CC(C)c1nn(C)c(N(C)C)c1CNCc1cccc2cccnc12 | -11.2%
Cc1ccc(C(=O)N2C[C@@H]3CCN(c4cccnc4)C[C@@H]3C2)cn1 | -75.9%
CC(C)(CN)NS(=O)(=O)c1cccc(F)c1F | -5.7%
c1cnc(NCc2cncc3c2CCN(Cc2ccoc2)C3)nc1 | -70.9%
CNC(=O)[C@@]12CCO[C@@H]1CCN(Cc1scnc1C)C2 | 6.12%
O=C(c1cccnc1)N1C[C@H]2CC[C@@H](C1)N(Cc1cc(F)ccc1F)C2 | -10.2%

Reference: ChEMBL document CHEMBL4513216, “Probing the Open Global Health Chemical Diversity Library for Multistage-Active Starting Points for Next-Generation Antimalarials” (ACS Infect Dis, 2020)
